Published values gathered from unrelated publications.
Protocols differ between the studies behind these lines.
Target: Phosphatidylinositol 4-phosphate 5-kinase type-1 alpha (PIP5K1A, Homo sapiens, UniProt Q99755)

With `COCCOc1nc(-c2ccc(Cl)nc2)nc2c1CN(C(=O)c1ncn3ccccc13)CC2` the remaining binding was 100% (cell-free assay; competition with immobilised ligand; 0.1 µM).
For `Nc1ncnc2occ(-c3ccc(NC(=O)Nc4cc(C(F)(F)F)ccc4F)cc3)c12`, the remaining activity was 60% (enzyme activity; inhibitor; 20 µM).
`O=C(CSc1nc2nccnc2c(=O)n1CCc1ccccc1)Nc1nccs1` gave an inhibition of -2% (enzyme activity; inhibitor; 10 µM).
For `Cc1ccc(C(=O)Nc2ccc(CN3CCN(C)CC3)c(C(F)(F)F)c2)cc1C#Cc1cnc2cccnn12`, the remaining activity was 79% (enzyme activity; inhibitor; 23.5 nM).
With `CN1CC(Oc2cnc(C#N)cc2-c2ccn3nc(NC(=O)C4CC4)cc3c2)C1` the inhibition was 0% (enzyme activity; inhibitor; 1 µM).
The remaining activity of `COc1cc(Cl)c(C(=O)N[C@@H](CN[C@H]2CC[C@@H](N)CC2)Cc2ccc(C#N)cc2)cc1-c1ccc(CN[C@H](C)c2ccc(C)cc2)o1` is reported as 106% (enzyme activity; inhibitor; 1 µM).
`Cc1cc(NC(=O)c2cccc3cc(-c4cccc5[nH]nc(N)c45)ccc23)ccc1F` gave an activity vs control of 96% (enzyme activity; inhibitor; 0.1 µM).
With `CCOCCn1cc(C(=O)Nc2ccc(-n3nc(-c4cccnc4)cc3C(F)(F)F)cn2)ccc1=O` the remaining binding was 100% (cell-free assay; competition with immobilised ligand; 1 µM).
The remaining activity of `Cc1cnc(NC2CCOCC2)nc1-n1cnc(C(=O)NC(CN)c2cc(F)cc(Cl)c2)c1` (centres unmarked) is reported as 100% (enzyme activity; inhibitor; radiometric; 1 µM).
`Cc1ccc(NC(=O)c2ccc(C)c(C(F)(F)F)c2)cc1C#Cc1nn(C2CCC(O)CC2)c2ncnc(N)c12` (centres unmarked) gave a remaining signal of 102% (cell-free assay; inhibitor; 10 µM).
With `CS(=O)(=O)Nc1cccc(-c2csc(NC(=O)CSc3nc4nccnc4c(=O)n3CCc3ccccc3)n2)c1` the inhibition was -1% (enzyme activity; inhibitor; 10 µM).
